The list is not random: actives were taken first. Their share in the collection is about 3.9%.
CHO parental Ca: counter-screen: ATP calcium response change in parental CHO cells | hit rate 0.63% among 330,000 | inhibition, % at 5.6 µM | AID 463079 | parental CHO-K1, ATP-induced calcium, Fluo-8 fluorescence;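 active = inhibition above that plate's mean sample inhibition plus 3 SD, cut at about 26% in these data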
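Material: parental CHO cells / Compound: single nominal dose of 5.6 µM per compound / Signal: Fluo-8 fluorescence / Replicates: singlicate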
OX1R antag-1: antagonists of human orexin 1 receptor; O43613; CHO/OX1R cells, Fluo-8 calcium fluorescence, orexin A; inhibition, % at 5 µM; hit rate 0.43% among 330,000;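 active = inhibition above its plate's threshold, mean inhibition of all tested compounds on the plate plus 3 SD, cut at about 37% in these data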
Target sequence (O43613 whole entry, looked up): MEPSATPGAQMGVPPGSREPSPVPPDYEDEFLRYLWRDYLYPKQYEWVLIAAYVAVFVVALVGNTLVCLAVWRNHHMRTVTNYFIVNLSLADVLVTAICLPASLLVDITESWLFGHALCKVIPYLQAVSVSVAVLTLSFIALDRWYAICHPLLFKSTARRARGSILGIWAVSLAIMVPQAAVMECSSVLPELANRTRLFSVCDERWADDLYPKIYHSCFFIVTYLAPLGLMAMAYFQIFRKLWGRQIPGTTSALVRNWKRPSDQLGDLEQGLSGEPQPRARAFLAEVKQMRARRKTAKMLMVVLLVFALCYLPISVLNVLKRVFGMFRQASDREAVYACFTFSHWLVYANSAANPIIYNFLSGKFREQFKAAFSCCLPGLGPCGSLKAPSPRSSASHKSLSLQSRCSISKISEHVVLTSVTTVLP
TAAR1 ag: agonists of human TAAR1; Q96RJ0; activation, % at 3 µM; hit rate 0.99% among 360,000; CHO RD-HGA16 TAAR1, Fluo-8 calcium fluorescence; vehicle wells 0%, saturating PEA agonist 100%;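 active = activation above the mean activation of all test compounds in the run plus 3 SD, cut at about 38% in these data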
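System: CHO RD-HGA16 cells carrying human TAAR1 plus Gα16; Incubation: 17-24 h seeding, 75 min 37 °C dye, 30 min RT; Measured by: Fluo-8 fluorescence, 5 s baseline then 140 s kinetic read; Control set: DMSO and PEA EC100; Replication: single well for each compound.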
OX1R antag-2: antagonists of human orexin 1 receptor (OX1R); O43613; OX1R-expressing cells, FRET antagonist read-out; inhibition, % at 6.6 µM; hit rate 1.8% among 330,000; AID 485270; in the data active = inhibition mostly above about 38%, no sharp cut-off; inactive = mostly below about 40%
TAAR1 antagonist: antagonists of human TAAR1; Q96RJ0; CHO RD-HGA16 TAAR1, Fluo-8 calcium fluorescence, antagonist; inhibition, % at 3 µM; hit rate 1.5% among 360,000; AID 624466;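 active = inhibition above a per-plate cutoff, the mean inhibition of test compounds on that plate plus 3 SD, cut at about 49% in these data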
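Assay system: CHO-derived RD-HGA16 cells stably expressing human TAAR1 plus Gα16. Timing: 140 s kinetic read after compound, 140 s after agonist. Technique: kinetic Fluo-8 calcium fluorescence measurement. Measure: % inhibition of agonist calcium response.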
Hits are given with their value; - = inactive; . = no result shown; ! = not confirmed by another sample.

SMILES	CHO parental Ca	OX1R antag-1	TAAR1 ag	OX1R antag-2	TAAR1 antagonist
Cc1ccc(NC(=O)COc2cccc(C)c2C)cc1S(=O)(=O)N1CCCCCC1	-	-	-	-	-
CCc1nc2ccc(C(=O)NCc3ccc4c(c3)OCO4)cn2c1N(C)C(=O)Cc1ccccc1	.	.	-	.	-
O=C(COC(=O)c1ccccc1O)Nc1cccnc1Cl	-	-	-	-	-
Cc1ccc(NC(=O)COc2ccccc2C(N)=O)cc1S(=O)(=O)N1CCCCCC1	-	53	-	-	-
CCc1cccc(C)c1NC(=O)COC(=O)CNS(=O)(=O)/C=C/c1ccccc1	-	-	-	-	-
COc1cccc(-c2cc(C(=O)Nc3ccc(OC)c(OC)c3)no2)c1	-	-	-	84	-
CCOc1ccc(S(=O)(=O)Nc2cccc(C(=O)N3CCN(c4ccccc4O)CC3)c2)cc1	-	-	-	-	-
COCCCNC(=S)N1CCN(c2nc(-c3ccccc3)cs2)CC1	-	-	-	-	-
COCc1c(C(=O)OCc2nc(N)nc(Nc3ccccc3C)n2)oc2ccccc12	-	-	-	47	-
COc1ccc(-c2csc(C(NC(C)=O)c3ccccc3)n2)cn1 (centres undefined)	.	.	-	.	-
OC1(c2cccc(C(F)(F)F)c2)CCN(c2ncnc3c2[nH]c2ccccc23)CC1	-	-	-	-	56
Cc1cccc(OCc2nnc(SCC(=O)Nc3sc(C)c(C)c3C#N)n2C)c1	-	-	41.8	-	-
c1ccc(-c2nc3c(ccc4ccccc43)[nH]2)nc1	-	-	-	71	-
Cc1occc1C(=O)N1CCCC(N2CCN(c3ccccc3F)CC2)C1 (centres undefined)	-	-	-	-	-
CC1=C(C(=O)N(C(C)C)C(C)C)CC(CC(=O)NC(c2ccccc2)c2ccccc2)C(=O)N1Cc1ccc(F)cc1 (centres undefined)	.	.	-	.	-
COc1ccc(CCNC(=O)c2ccc(CSc3ccc(Cl)cc3)o2)cc1OC	.	.	-	.	66
Cc1ccc(NC(=O)c2ccccc2NS(=O)(=O)c2ccc(Cl)s2)cc1S(=O)(=O)N1CCOCC1	-	-	-	63	-
COc1cc(C(=S)N2CCOCC2)ccc1OC(=O)c1ccc(Br)cc1	.	.	-	.	75
CCc1nc2ccc(C(=O)N3CCN(S(=O)(=O)CC)CC3)cn2c1N(CC)C(=O)NCCc1ccccc1	.	.	-	.	-
Cc1ccccc1C(=O)Nc1ccc(N2CCCC2)cc1	-	-	-	-	54
CC(=O)OCC1O[C@@H](O[C@@H]2C[C@H]3C(C)(C)[C@H](OC(C)=O)CC[C@]3(C)[C@H]3CC[C@]45C[C@]4(CC[C@H]5[C@@H](C)C[C@@H](O)[C@H](O)C(C)(C)O)[C@@]32C)[C@H](O)[C@@H](O)[C@@H]1O (some centres undefined)	100	67	.	-	.
CC1CCC(C(C)C)C(OC(=O)Cn2c(-c3ccccc3)[n+](C)c3ccccc32)C1 (centres undefined)	42!	-	-	-	-
CCCn1c(=O)[nH]c(=O)c2c1nc(-c1ccc(C#N)cc1)n2CCOC	-	-	-	-	-
O=C(Nc1ccc(Cl)cc1)c1cc2c(cc1O)[nH]c1ccccc12	72	55	-	52	-
Cc1cccc(C(=O)Nc2oc(-c3ccccc3)cc2C#N)c1	-	-	-	-	49
SMILES	CHO parental Ca	OX1R antag-1	TAAR1 ag	OX1R antag-2	TAAR1 antagonist
OC(c1ccc(CN2CCCCC2)cc1)c1ncc(-c2ccccc2)[nH]1 (centres undefined)	.	.	-	.	-
COc1ccccc1CO/N=C/NC(=O)c1c(OC)ccnc1Oc1ccc(F)cc1	-	-	-	-	-
COc1ccc(S(=O)(=O)N2CCN(C(=O)CSC(=S)N3CCCC3)CC2)cc1	-	-	-	-	-
CC1C(=O)N(Cc2cn(CCC3OCCO3)nn2)CCS(=O)(=O)N1Cc1ccc(-c2ccc(Cl)cc2)cc1 (centres undefined)	.	.	-	.	52
COc1ccccc1NC(=O)c1ccccc1-c1nc(-c2ccccc2OC)no1	-	-	-	54.8	51.3
Cc1ccc(OCC(=O)Nc2cccc(S(=O)(=O)N3CCCC3)c2)cc1C	.	.	-	.	-
COc1cccc(CNC(=O)[C@H]2CCCN2C(=O)[C@H]2CCCN2C(=O)c2ccccc2)c1	.	.	-	.	-
O=C(Nc1ccccc1C(=O)Nc1nnc(C(F)(F)F)s1)c1ccccc1Cl	54	37	-	80	-
Cc1c(NC(=O)COC(=O)c2cc(-c3cccc4ccccc34)nc3ccccc23)c(=O)n(-c2ccccc2)n1C	-	-	-	-	-
Cc1ccc(C(C)C)c(OCC(O)CN2CCc3ccccc3C2)c1 (centres undefined)	30	-	-	-	-
CCCn1nc(NS(=O)(=O)c2cccc3nonc23)c2cc3cccc(C)c3nc21	-	-	-	52	-
O=C(CNc1cc(S(=O)(=O)N2CCOCC2)ccc1N1CCCC1)Nc1ccc(Cl)cc1	.	.	-	.	-
O=C(NNC(=O)c1cc2cc(Br)ccc2oc1=O)c1ccc(O)cc1	-	-	38	-	-
O=C(Oc1ccc(/C=N/NC(=O)c2ccccc2F)cc1)c1ccccc1	-	-	-	-	-
Cc1c(NC(=O)COC(=O)Cc2ccc(Cl)cc2)c(=O)n(-c2ccccc2)n1C	-	-	-	-	-
CC1Cc2cc(-c3csc(NC(=O)Cc4ccccc4)n3)ccc2N1S(C)(=O)=O (centres undefined)	-	-	-	-	54
C=CCN(CC=C)CCOc1ccc2ccccc2c1	-	-	39	-	-
COCCOc1cc(NCc2ccccc2)c2ncn(C(C)C)c2c1	-	-	-	-	-
COc1cccc(C2NC(=S)NC(C)=C2C(C)=O)c1 (centres undefined)	.	.	-	.	-
Cc1ccc(OC2CCN(C(=O)[C@@H](Cc3ccccc3)NC(=O)[C@H]3O[C@@H](n4ccc(=O)[nH]c4=O)[C@H](O)[C@@H]3O)CC2)cc1	.	.	-	.	-
COc1cccc(/C=N/Nc2nc3ccccc3n3cnnc23)c1O	-	-	-	67	-
Cc1ccc(C)c(NC(=S)NCC(c2ccccc2)N(C)C)c1 (centres undefined)	-	-	-	-	-
Cc1cc(C)n(Cc2ccc(NC(=O)c3ccc(COc4ccccc4Br)cc3)cc2)n1	-	-	-	-	49
COc1ccc(CCNc2nc(-c3ccc(O)cc3)cs2)cc1OC	58	61	-	32	-
COc1cc(NC(=O)c2cc3ccccc3cc2O)c(OC)cc1Cl	36	-	-	34	49

Source: PubChem BioAssay (The Scripps Research Institute Molecular Screening Center)
